Laboratory results taken from ChEMBL document CHEMBL1123812, “Pyrroloisoquinoline antidepressants. 2. In-depth exploration of structure-activity relationships” (J Med Chem, 1987).
The source made the active and inactive calls.

Assays:
[1] = target: T1, Adrenergic receptor alpha-2 (Rattus norvegicus, UniProt P22086+P19328+P22909); assay: Binding affinity towards alpha-2 adrenergic receptor; assay type: protein assay
T1 sequence (P22086 whole entry): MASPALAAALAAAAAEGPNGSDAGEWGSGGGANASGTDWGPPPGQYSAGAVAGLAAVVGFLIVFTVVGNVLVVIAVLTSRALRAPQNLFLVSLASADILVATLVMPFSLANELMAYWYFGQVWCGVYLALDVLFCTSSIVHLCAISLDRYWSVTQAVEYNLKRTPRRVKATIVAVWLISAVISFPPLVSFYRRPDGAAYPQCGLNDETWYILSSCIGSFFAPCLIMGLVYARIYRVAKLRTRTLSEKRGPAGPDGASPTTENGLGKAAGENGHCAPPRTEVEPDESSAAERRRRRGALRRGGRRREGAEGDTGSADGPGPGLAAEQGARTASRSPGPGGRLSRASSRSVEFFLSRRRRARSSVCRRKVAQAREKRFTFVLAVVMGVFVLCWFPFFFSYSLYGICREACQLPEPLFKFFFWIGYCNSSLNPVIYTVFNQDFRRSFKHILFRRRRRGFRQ
T1 sequence (P19328 whole entry): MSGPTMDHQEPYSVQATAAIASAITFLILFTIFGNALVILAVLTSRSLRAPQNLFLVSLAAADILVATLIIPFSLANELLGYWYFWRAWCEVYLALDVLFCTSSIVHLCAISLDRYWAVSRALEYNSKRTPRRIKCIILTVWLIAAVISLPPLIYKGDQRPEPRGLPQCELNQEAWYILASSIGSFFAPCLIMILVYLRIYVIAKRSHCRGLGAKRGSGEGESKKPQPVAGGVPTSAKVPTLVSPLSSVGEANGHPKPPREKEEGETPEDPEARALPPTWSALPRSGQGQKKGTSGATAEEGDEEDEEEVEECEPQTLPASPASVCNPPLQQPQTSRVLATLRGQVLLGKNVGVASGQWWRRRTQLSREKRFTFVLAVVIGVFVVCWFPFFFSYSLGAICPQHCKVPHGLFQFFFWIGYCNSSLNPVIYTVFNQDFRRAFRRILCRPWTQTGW
T1 sequence (P22909 whole entry): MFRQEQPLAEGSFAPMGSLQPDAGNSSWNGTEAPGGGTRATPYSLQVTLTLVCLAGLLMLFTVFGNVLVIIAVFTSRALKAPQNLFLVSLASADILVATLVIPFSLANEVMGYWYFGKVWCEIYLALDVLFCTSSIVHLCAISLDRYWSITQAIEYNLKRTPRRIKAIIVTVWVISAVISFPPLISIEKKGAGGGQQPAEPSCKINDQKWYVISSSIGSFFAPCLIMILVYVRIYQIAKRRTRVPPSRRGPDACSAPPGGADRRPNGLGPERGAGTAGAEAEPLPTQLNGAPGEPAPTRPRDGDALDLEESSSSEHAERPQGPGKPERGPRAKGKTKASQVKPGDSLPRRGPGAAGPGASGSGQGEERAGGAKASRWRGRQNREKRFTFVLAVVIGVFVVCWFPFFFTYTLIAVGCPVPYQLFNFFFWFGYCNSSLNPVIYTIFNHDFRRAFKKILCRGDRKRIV

[2] = organism: Mus musculus; assay: Antagonism of tetrabenazine (TBZ)-induced depression in mice measured for ptosis; assay type: functional
Outline: (§1)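 Nonfasted male Swiss Webster mice, 18–24 g, ten per dose level and in saline controls. Test compound given ip 30 min before tetrabenazine 32 mg/kg ip; dose expressed as free base. Motor activity and ptosis scored. Control response ≤90% corrected by Abbott's formula.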

[3] = target: Serotonin 1 (5-HT1) receptor (Rattus norvegicus) (UniProt P28564+P30940+P19327+P28565); assay: Binding affinity towards serotonin S1 receptor at 1.0 uM; assay type: protein assay
Outline: (§2)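 Rat brain crude synaptic membranes in 20 mM NaHEPES pH 7.5. Ligands: α1 cortex […] 0.4 nM, nonspecific with (-)-NE 100 μM, 30 min at 25 °C. […] D2 striatum [3H]spiperone 0.05 nM with (+)-butaclamol 1 μM, 45 min at 37 °C. S1 cortex [3H]5-HT 1 nM plus glutathione and MgCl2, with 5-HT 10 μM, 20 min at 37 °C. […] Samples filtered on GF/B and counted.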

[4] = target: D(2) dopamine receptor (Rattus norvegicus) (UniProt P61169); assay: Binding affinity towards dopamine receptor D2 at 1.0 uM concentration; outline: as §2
[5] = target: D(1A) dopamine receptor (Rattus norvegicus) (UniProt P18901); assay: Binding affinity towards Dopamine receptor D1 at 1.0 uM concentration; outline: as §2
[6] = target: Adrenergic receptor alpha-2 (Rattus norvegicus) (UniProt P22086+P19328+P22909); assay: Binding affinity towards alpha-2 adrenergic receptor at 1.0 uM concentration; assay type: protein assay
[7] = target: Muscarinic acetylcholine receptor (Rattus norvegicus) (UniProt P08482+P08483+P08485+P08911+P10980); assay: Binding affinity towards Muscarinic acetylcholine receptor at 1.0 uM concentration; assay type: protein assay
[8] = organism: Rattus norvegicus; assay: Inhibition of GABA uptake at 1 uM concentration.; assay type: functional
[9] = organism: Mus musculus; assay: Gross behavioral effects ascertained in mice; W indicates weak stimulant or depressant activity of little significance.; assay type: functional, organism-based
Outline: (§3)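 Male Swiss Webster mice, 18–24 g, three per dose, given ip doses of 1, 3, 10, 30, 100 and 300 mg/kg. Observed for gross behavior and held for 4 days. Scored as weak (W), stimulant (S), depressant (D) or convulsant (C).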

[10] = target: T2, Adrenergic receptor alpha-1 (Rattus norvegicus, UniProt P15823+P23944+P43140); assay: Binding affinity towards alpha-1 adrenergic receptor; assay type: protein assay
T2 sequence (P15823 whole entry): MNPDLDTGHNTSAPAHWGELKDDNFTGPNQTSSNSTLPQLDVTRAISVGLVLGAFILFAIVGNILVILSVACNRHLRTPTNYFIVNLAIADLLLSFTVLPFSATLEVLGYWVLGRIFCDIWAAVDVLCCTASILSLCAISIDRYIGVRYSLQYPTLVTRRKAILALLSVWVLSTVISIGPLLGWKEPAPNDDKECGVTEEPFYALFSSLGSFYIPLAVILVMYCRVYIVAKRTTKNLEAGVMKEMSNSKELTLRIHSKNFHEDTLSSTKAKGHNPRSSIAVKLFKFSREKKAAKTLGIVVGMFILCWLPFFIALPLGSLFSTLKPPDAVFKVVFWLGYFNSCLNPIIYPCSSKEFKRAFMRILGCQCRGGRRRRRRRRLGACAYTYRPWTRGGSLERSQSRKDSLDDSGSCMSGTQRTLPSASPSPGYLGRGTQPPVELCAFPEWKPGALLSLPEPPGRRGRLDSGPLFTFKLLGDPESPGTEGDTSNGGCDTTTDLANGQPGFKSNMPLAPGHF
T2 sequence (P23944 whole entry): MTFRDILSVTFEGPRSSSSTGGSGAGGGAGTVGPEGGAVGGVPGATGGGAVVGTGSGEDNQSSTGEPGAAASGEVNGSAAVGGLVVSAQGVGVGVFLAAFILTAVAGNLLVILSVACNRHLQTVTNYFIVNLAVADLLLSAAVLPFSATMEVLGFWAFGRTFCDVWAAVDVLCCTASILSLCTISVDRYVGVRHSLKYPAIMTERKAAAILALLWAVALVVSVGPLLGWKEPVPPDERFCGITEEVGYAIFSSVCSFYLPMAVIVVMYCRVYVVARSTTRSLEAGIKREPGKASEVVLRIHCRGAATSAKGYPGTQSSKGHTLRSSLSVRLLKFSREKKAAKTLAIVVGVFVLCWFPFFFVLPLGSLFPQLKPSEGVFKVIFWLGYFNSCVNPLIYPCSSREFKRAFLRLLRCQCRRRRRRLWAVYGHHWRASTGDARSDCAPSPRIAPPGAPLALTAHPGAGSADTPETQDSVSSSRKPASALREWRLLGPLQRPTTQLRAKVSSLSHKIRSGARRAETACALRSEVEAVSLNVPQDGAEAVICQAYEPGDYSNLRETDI
T2 sequence (P43140 whole entry): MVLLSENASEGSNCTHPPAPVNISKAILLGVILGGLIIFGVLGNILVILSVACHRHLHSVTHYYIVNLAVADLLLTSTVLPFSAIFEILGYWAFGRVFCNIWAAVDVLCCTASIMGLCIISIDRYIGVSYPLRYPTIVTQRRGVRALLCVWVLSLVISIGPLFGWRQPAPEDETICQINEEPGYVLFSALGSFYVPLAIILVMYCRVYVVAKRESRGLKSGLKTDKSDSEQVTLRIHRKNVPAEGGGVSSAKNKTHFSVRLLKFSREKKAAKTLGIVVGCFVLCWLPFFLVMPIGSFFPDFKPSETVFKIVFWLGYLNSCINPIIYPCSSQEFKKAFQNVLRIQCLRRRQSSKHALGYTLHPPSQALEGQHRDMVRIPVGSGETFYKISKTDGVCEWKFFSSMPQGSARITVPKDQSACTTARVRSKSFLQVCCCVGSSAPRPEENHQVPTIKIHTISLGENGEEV

[11] = organism: Mus musculus; assay: Antagonism of tetrabenazine (TBZ)-induced depression measured in mice by motor activity; assay type: functional; outline: as §1
[12] = target: D(2) dopamine receptor (Rattus norvegicus, UniProt P61169); assay: Binding affinity towards Dopamine receptor D2
[13] = target: Serotonin 1 (5-HT1) receptor (Rattus norvegicus, UniProt P28564+P30940+P19327+P28565); assay: Binding affinity towards serotonin S1 receptor; assay type: protein assay; outline: as §2
[14] = system: Mus musculus; assay: (§4) Ability to antagonise intraperitoneal dose; inactive (<10% antagonism) at 30 mgjkg is represented as I-30.; assay type: functional, organism-based
Outline: (§5)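 Swiss Webster male albino mice, nonfasted, 18–24 g, 10 per dose and in saline control. Compound given ip 30 min before TBZ 32 mg/kg ip. Motor activity and ptosis scored. Response corrected by Abbott's formula when control response was 90% or less. Doses expressed as free base.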

[15] = target: Norepinephrine transporter (Rattus norvegicus, UniProt Q9WTR4); assay: Inhibition of uptake of tritiated norepinephrine (NE) in rat synaptosomes; assay type: subcellular, Brain
[16] = target: Sodium-dependent dopamine transporter (Rattus norvegicus, UniProt P23977); assay: Inhibition of the uptake of tritiated dopamine (DA) in rat synaptosomes; assay type: subcellular, Brain
[17] = system: Mus musculus; assay: as §4; assay type: functional, organism-based; outline: as §5; remark: listed apart in the source
[18] = organism: Rattus norvegicus; assay: Ability to inhibit the uptake of tritiated dopamine (DA) 1 uM concentration; assay type: functional
Outline: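 Rat brain synaptosomal [3H]dopamine uptake: striatal P2 fraction, test compound at 1.00 μM. Preincubated at 37 °C, then 50–300 nM [3H]DA for 3 min. Blanks on ice. Filtration and scintillation counting; percent inhibition of control uptake.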

[19] = target: Sodium-dependent serotonin transporter (Rattus norvegicus) (UniProt P31652); assay: Ability to inhibit the uptake of [3H]- serotonin(5-HT) 0.1 uM concentration at rat brain synaptosomes; assay type: functional, subcellular
Outline: (§6)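 Male Wistar rat brain synaptosomes (P2 fraction): hypothalamus for NE, striatum for DA, cerebral cortex for 5-HT. Buffer is Tris- or HEPES-buffered salt medium with glucose, ascorbate and nialamide, pH 7.4 at 37 °C. Preincubated 10 min at 37 °C with compound. Uptake started with [3H]NE 100–300 nM, [3H]DA 50–300 nM or [3H]5-HT 100–200 nM, incubated 3 min (DA) or 6–10 min (NE, 5-HT). Blanks held on ice. Filtered, counted by scintillation.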

[20] = target: Norepinephrine transporter (Rattus norvegicus) (UniProt Q9WTR4); assay: Ability to inhibit the uptake of [3H]norepinephrine (NE) 0.1 uM concentration at rat brain synaptosomes; assay type: functional, subcellular; outline: as §6
[21] = target: Serotonin 2 (5-HT2) receptor (Rattus norvegicus) (UniProt P30994+P08909+P14842); assay: Binding affinity towards 5-hydroxytryptamine 2 receptor at 1.0 uM concentration; assay type: protein assay; outline: as §2
[22] = organism: Mus musculus; assay: Gross behavioral effects ascertained in mice; S indicates significant stimulant properties.; assay type: functional, organism-based; outline: as §3
[23] = target: Adrenergic receptor alpha-1 (Rattus norvegicus) (UniProt P15823+P23944+P43140); assay: Binding affinity towards alpha-1 adrenergic receptor at 1.0 uM concentration; assay type: protein assay; outline: as §2

D(2) dopamine receptor (Rattus norvegicus), sequence (P61169 whole entry): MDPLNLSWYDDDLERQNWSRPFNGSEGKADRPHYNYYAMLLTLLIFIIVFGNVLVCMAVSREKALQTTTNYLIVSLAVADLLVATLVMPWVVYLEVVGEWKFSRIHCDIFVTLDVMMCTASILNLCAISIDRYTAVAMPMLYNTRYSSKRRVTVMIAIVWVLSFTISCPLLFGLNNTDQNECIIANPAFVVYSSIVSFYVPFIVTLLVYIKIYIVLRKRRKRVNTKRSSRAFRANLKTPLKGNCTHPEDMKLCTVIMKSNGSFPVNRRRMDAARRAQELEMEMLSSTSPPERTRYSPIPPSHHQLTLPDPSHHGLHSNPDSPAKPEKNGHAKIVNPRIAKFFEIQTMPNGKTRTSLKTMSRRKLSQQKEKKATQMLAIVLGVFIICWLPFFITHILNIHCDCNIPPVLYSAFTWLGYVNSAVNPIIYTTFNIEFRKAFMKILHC
Norepinephrine transporter, sequence (Q9WTR4 whole entry): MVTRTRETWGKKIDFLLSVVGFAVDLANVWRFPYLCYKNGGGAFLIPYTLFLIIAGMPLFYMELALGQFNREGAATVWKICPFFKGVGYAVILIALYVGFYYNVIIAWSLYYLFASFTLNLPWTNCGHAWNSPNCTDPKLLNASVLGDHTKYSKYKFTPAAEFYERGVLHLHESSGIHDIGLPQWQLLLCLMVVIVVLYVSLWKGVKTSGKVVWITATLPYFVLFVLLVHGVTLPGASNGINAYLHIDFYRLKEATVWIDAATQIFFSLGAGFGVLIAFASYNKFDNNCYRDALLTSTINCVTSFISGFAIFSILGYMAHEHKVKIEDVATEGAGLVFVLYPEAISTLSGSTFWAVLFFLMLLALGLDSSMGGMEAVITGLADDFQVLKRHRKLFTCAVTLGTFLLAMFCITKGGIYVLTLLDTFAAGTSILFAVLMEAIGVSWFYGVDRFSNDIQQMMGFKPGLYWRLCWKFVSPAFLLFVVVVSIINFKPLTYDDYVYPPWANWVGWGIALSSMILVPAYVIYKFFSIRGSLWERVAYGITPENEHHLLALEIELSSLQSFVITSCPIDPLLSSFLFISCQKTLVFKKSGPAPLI
Sodium-dependent dopamine transporter, sequence (P23977 whole entry): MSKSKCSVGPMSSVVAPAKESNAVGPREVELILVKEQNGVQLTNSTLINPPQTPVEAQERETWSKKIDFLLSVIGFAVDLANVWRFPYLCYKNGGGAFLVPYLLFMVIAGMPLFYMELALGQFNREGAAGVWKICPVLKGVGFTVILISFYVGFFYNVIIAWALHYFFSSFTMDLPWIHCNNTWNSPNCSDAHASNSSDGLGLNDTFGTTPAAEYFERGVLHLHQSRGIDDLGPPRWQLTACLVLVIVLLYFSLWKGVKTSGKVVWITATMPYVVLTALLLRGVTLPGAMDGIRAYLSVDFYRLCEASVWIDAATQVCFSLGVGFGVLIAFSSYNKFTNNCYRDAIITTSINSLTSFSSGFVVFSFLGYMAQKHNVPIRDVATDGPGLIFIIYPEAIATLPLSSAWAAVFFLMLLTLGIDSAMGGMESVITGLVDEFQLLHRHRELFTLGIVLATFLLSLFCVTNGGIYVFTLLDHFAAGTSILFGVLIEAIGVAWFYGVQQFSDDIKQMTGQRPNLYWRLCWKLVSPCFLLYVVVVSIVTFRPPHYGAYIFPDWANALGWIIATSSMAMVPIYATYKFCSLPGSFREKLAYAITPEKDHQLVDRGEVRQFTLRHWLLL
D(1A) dopamine receptor (Rattus norvegicus), sequence (P18901 whole entry): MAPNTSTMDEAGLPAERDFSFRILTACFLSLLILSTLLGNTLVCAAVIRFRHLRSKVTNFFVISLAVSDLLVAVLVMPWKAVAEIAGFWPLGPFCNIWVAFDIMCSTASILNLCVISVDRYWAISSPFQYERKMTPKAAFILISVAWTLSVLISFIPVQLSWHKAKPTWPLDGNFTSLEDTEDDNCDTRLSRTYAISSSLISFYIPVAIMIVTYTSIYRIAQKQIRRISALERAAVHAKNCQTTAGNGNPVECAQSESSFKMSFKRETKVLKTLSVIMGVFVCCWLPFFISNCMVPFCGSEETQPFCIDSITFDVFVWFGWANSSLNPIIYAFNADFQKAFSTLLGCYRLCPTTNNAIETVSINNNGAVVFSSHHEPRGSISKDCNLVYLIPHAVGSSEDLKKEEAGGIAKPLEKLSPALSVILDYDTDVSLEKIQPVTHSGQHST
D(2) dopamine receptor, sequence (P61169 whole entry): as the sequence (P61169 whole entry) above
Norepinephrine transporter (Rattus norvegicus), sequence (Q9WTR4 as listed by the source): as the sequence (Q9WTR4 whole entry) above
Serotonin 2 (5-HT2) receptor (Rattus norvegicus), sequence (P08909 whole entry, looked up): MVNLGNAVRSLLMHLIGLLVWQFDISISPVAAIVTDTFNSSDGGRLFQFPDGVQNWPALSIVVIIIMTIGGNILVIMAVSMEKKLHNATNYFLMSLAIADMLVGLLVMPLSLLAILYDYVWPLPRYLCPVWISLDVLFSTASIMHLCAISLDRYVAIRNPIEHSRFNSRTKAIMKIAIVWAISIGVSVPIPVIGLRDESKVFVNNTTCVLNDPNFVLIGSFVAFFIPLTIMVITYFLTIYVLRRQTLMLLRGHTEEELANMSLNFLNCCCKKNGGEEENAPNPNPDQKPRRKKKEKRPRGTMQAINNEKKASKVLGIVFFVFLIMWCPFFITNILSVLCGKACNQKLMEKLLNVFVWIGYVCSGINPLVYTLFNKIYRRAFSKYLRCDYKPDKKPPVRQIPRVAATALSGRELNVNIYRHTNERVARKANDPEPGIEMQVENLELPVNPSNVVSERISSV
Serotonin 2 (5-HT2) receptor (Rattus norvegicus), sequence (P14842 whole entry, looked up): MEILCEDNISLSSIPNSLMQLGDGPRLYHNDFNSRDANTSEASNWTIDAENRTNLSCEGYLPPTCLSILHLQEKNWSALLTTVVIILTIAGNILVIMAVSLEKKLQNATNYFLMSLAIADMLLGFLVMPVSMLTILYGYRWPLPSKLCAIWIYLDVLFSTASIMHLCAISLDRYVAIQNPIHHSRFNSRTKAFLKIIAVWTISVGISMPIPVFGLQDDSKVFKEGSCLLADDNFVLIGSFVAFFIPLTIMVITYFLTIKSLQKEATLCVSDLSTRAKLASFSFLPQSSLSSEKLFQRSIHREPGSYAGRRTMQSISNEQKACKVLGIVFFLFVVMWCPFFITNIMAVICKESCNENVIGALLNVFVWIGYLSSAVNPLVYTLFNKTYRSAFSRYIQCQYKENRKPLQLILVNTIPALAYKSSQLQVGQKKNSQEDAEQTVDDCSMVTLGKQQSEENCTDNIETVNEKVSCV
Serotonin 2 (5-HT2) receptor (Rattus norvegicus), sequence (P30994 whole entry, looked up): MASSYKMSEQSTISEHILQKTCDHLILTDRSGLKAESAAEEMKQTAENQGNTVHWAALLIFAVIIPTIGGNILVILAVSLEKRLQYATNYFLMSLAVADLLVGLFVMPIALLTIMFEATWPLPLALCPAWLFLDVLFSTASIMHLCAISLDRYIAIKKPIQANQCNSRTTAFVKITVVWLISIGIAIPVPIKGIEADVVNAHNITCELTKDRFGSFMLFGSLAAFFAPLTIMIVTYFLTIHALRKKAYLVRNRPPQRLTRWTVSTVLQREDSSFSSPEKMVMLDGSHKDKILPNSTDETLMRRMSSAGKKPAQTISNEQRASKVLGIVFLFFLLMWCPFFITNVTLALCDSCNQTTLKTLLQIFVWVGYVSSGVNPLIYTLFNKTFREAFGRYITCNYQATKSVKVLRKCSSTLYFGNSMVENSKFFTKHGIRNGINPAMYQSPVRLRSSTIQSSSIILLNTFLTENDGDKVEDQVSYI
Sodium-dependent serotonin transporter (Rattus norvegicus), sequence (P31652 whole entry): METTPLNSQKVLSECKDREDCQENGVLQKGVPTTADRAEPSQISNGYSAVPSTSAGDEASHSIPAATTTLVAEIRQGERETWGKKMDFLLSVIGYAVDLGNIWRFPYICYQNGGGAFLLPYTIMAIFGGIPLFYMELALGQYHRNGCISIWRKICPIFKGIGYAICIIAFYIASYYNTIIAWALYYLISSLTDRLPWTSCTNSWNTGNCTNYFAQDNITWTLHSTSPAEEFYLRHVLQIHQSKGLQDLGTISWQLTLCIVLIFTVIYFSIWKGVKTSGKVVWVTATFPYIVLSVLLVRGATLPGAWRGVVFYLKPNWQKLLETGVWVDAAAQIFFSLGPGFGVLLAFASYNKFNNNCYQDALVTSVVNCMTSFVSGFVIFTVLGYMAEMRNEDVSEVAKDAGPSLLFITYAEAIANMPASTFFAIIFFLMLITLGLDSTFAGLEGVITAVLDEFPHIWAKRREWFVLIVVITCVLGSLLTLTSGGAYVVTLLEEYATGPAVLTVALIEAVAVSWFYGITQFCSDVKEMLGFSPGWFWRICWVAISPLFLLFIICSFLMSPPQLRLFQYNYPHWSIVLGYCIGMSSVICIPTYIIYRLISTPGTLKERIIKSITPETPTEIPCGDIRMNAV

CN(C)CCCN1c2ccccc2CCc2ccccc21 [IMIPRAMINE]
Ki [1]: 4900 nM | ED50 ([2]; Mus musculus, read-out: ED50): 0.78 mg/kg | inhibition [3]: 15% | inhibition [4]: 63%

FC(F)(F)c1cccc([C@@H]2CN3CCC[C@@H]3c3ccccc32)c1 (stereo in doubt; 37b)
inhibition [5]: 17% | inhibition [6]: 7% | inhibition [7]: 1% | inhibition [8]: 16% | behavior [9]: Partial stimulant

c1ccc([C@@H]2CN3CCC[C@@H]3c3ccccc32)cc1 (stereo in doubt; 7b)
Ki [10]: 172 nM | Ki [1]: 750 nM | ED50 [11]: 0.34 mg/kg | Ki [12]: 875 nM | ED50 [2]: 0.07 mg/kg | Ki [13]: > 10 µM

c1ccc([C@@H]2CN3CC[C@H]3c3ccccc32)cc1
ED50 [14]: inactive | Ki [15]: 866 nM | Ki [16]: 1620 nM | ED50 [17]: inactive

C[C@@]12CCCN1CCc1ccccc12
ED50 [14]: inactive | Inhibition [18]: 15% | inhibition [19]: 2% | inhibition [20]: 6% | behavior [9]: Weak | ED50 [17]: inactive

CN(C)CCCN1c2ccccc2CCc2ccc(Cl)cc21 [CLOMIPRAMINE]
Ki [1]: 51 nM | Ki [12]: 56 nM | Ki [13]: 5 µM

Clc1ccccc1[C@@H]1CN2CCC[C@@H]2c2ccccc21 (stereo in doubt; 24b)
inhibition [6]: 12% | inhibition [7]: 6% | inhibition [8]: 16% | behavior [9]: Partial stimulant

CSc1ccc([C@@H]2CN3CCC[C@@H]3c3ccccc32)cc1 (stereo in doubt; 48b)
inhibition [5]: 24% | inhibition [8]: 10% | inhibition [4]: 4%

Clc1ccc([C@@H]2CN3CCC[C@@H]3c3ccccc32)cc1Cl
Ki [15]: 0.68 nM | inhibition [21]: 24% | Ki [16]: 0.99 nM | inhibition [7]: 9% | Ki [1]: 990 nM | ED50 ([11]; Mus musculus, read-out: ED50): 0.39 mg/kg | behavior [22]: Stimulant | ED50 ([2]; Mus musculus, read-out: ED50): 0.14 mg/kg | Ki [13]: 0.465 µM | inhibition [23]: 33% | inhibition [4]: 37%
